NF-kB neuron act – raises NF-kB expression in human neuronal cells; NF-kB reporter expression; hits give high values; fold change at 12.5 µM; AID 1239; 1.6% of 190,000 active; in the data active means fold change above about 3.3
APP 5'UTR act – APP 5'UTR luciferase reporter activation | activation, % at 2 µM | SH-SY5Y APP 5'UTR luciferase reporter, luminescence; zero percent = DMSO vehicle wells | 1% of 190,000 active;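 active means activation above a set limit, based on mean plus 3 SD of controls, cut at about 140% in these data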
STAT1 activator – activators of IFN-gamma induced STAT1 signaling; NIH 3T3 STAT1-luciferase reporter, luminescence; 100% = IFN-gamma alone, no compound; activation (% of control), % at 5.5 µM; 2.6% of 200,000 active;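 active means activation above the screen-wide mean activation plus 3 SD, cut at about 130% in these data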;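 further: raw ratio to IFN-gamma control signal so 100% means no change and 0% no light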
FLuc act counter – firefly luciferase counter-screen for stimulation assays; P08659; ATPlite luciferase biochemical, luminescence, 10 min; 0 = ATP-free wells, 1 = DMSO control; activation factor at 10 µM; 200,000 tested, under 10 active;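 active means luciferase activation factor, scaled between plate controls, of at least 2 with compound at 10 µM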
Target sequence (P08659 whole entry, looked up): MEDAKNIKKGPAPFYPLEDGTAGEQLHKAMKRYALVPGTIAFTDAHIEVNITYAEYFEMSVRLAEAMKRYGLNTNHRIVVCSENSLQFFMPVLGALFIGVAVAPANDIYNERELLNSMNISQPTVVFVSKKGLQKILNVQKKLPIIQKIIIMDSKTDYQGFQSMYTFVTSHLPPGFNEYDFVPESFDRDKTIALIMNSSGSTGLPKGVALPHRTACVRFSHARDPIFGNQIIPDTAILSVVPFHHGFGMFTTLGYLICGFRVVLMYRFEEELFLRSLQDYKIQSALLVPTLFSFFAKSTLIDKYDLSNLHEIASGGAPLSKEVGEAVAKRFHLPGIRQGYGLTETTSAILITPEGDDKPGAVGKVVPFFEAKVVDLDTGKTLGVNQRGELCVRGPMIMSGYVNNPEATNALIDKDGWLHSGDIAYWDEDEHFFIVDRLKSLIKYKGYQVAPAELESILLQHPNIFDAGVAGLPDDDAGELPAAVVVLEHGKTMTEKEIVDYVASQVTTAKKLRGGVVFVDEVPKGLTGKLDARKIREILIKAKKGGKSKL
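System: luciferase plus luciferin reagent, cell-free; medium: PBS as buffer for the ATP substrate; dosing: test compounds dosed from 2 mM stocks in 100% DMSO; timing: 10 min post-reagent at room temperature; measured by: luminescence measurement of luciferase light output; evaluation: luciferase activation, seen as luminescence increase over controls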
FLuc inhib CS – Photinus pyralis luciferase inhibition counter-screen | ATPLite firefly luciferase biochemical luminescence, 10 min | inhibition, % at 10 µM | 1.5% of 200,000 active;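 active means inhibition above about 50% when tested at 10 µM, limit read from the data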
STAT1 activ conf – confirmation of STAT1 signaling activators. shares compounds with STAT1 activator. 97% of 1,200 active. NIH 3T3 STAT1-luciferase reporter, IFN-gamma potentiation, luminescence; 100% = IFN-gamma EC80 alone, no compound. activation (% of control), % at 5.7 µM;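 active means activation above a set limit carried over from the earlier primary STAT1 screen, cut at about 140% in these data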;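 further: simple ratio to median IFN-gamma plus DMSO wells so 0% means no light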
NFkB act STAT1ct – NF-kappaB activation in STAT1 activator counter-screen. 43% of 1,200 active. HEK293T NF-kB luciferase reporter, TNF-alpha stimulated, luminescence; 100% = TNF-alpha with vehicle only. activation (% of control), % at 5.7 µM. shares compounds with STAT1 activator;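 active means activation above the mean of solvent-only control wells plus 3 SD, set per campaign, cut at about 130% in these data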;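 further: TNF-alpha given at a submaximal dose yielding about 80% of full reporter signal; values are well signal over median control so 100% means no change and 0% no light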
STAT3 act 2 – activates human STAT3, counter-screen to STAT1 activators | U3A cells STAT3-luciferase reporter, IL-6, luminescence; cells lack STAT1; 100 = IL-6 alone, no compound effect | shares compounds with STAT1 activator | activation (% of control), % at 5.7 µM | 46% of 1,200 active;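 active means activation above the solvent-only control well mean plus 3 SD, set per plate batch, cut at about 110% in these data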;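 further: 0% = no luminescence and 100% = median IL-6 plus DMSO wells; higher means more STAT3 reporter activation so hits are non-selective activators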
Starred values were filed as active, the others as inactive; x = not tested or not shown. A selection: hits, their analogues and other compounds. The true share with any hit is near 4.3%.

SMILES	NF-kB neuron act	APP 5'UTR act	STAT1 activator	FLuc act counter	FLuc inhib CS	STAT1 activ conf	NFkB act STAT1ct	STAT3 act 2
Cc1c(C(=O)Nc2ccncc2)sc2nc(-c3ccccc3)cn12	0.47	10	96	1	-1	x	x	x
CCO[C@@H]1OC(C(=O)N2CCCCCCC2)=C[C@H](c2ccc(C(F)(F)F)cc2)[C@H]1CCCO	0.93	6	97	1.1	-13	x	x	x
Cc1noc(C)c1COc1cccc(C(=O)Nc2ccccc2N2CCOCC2)c1	0.76	0	99	1.1	-6	x	x	x
CC(C)(C)c1ccc(CNc2ccc([N+](=O)[O-])cn2)cc1	1.6	44	122	0.9	7	x	x	x
Cc1ccc2nc(-c3cccnc3)oc2c1	2	91	128	0.6	39	x	x	x
COC(=O)c1ccc(NC(=S)NC2CC3CCC2C3)cc1 (stereo unspecified)	2.1	19	123	1	0	x	x	x
CCc1cc2c(=O)c(-c3ccc4c(c3)OCCO4)coc2cc1OS(C)(=O)=O	2.3	87	156*	0.5	52*	160*	137*	117*
CCC(CC)C(=O)Nc1cc(Cl)ccc1C	0.89	4	93	1	-4	x	x	x
CCOC(=O)c1ccc2c(c1)N(CC#N)C(=O)C(C)(C)O2	1.6	0	99	1	2	x	x	x
CC(C)(C)C1CCC(=NNC(=O)C(=O)NCc2ccco2)CC1 (stereo unspecified)	1.2	16	94	1.1	-7	x	x	x
COc1ccc2nc(NC(=S)N(C)C)sc2c1	11*	48	171*	0.7	30	257*	127	86
C/C(=C\c1ccccc1)C(=O)Nc1nccs1	2.6	99	154*	0.6	45	163*	123	95
Cc1ccc(C(=O)Nc2ccc(-c3csc(C)n3)cc2)cc1	2.6	186*	164*	0.8	24	187*	133	93
CCc1nc2ccccc2n1Cc1ccc(OC)c(OC)c1	1.2	0	86	1.1	-7	x	x	x
Clc1cccc(Nc2ncnc3ccc(Br)cc23)c1	0.68	8	100	1.1	-5	x	x	x
COC(=O)c1ccc(NC(=S)Nc2ccccn2)cc1	3	x	165*	0.9	10	190*	135*	100
O=C(CSc1nc2ccccc2s1)Nc1ccc(N2CCOCC2)c(Cl)c1	0.87	-8	108	1.1	-5	x	x	x
CCn1cnc2cc(NCc3ccc(N(C)C)cc3)ccc21	0.51	46	122	1	2	x	x	x
Cc1ccc(S(=O)(=O)NC(CC(=O)NCC2CCCO2)c2ccccc2)cc1 (stereo unspecified)	0.98	24	107	1	-2	x	x	x
Cc1cccc(N/C=C/c2onc(C)c2[N+](=O)[O-])c1	1.1	16	155*	1.1	-5	199*	141*	107
C/C(=N\NC(=O)c1c[nH]c2ccccc12)c1ccccn1	0.92	-47	157*	0.6	38	198*	120	105
COc1ccccc1CNC(=O)CCS(=O)(=O)c1cccc2nonc12	1.1	-7	99	1	0	x	x	x
Cc1ccc(S(=O)(=O)c2cnc(-c3ccccc3)nc2N2CCCCC2)cc1	0.87	-16	104	1	-1	x	x	x
Cc1nn(-c2ccccc2)c(Cl)c1/C=N/Nc1nc2ccccc2[nH]1	2.2	126	216*	0.4	65*	291*	130	104
COc1ccc2oc(C(=O)c3ccccc3)c(N)c2c1	6.1*	144*	174*	0.8	17	175*	141*	107
SMILES	NF-kB neuron act	APP 5'UTR act	STAT1 activator	FLuc act counter	FLuc inhib CS	STAT1 activ conf	NFkB act STAT1ct	STAT3 act 2
Nc1ccc(OCc2ccccc2)cc1	1.7	15	116	0.9	6	x	x	x
O=C(Nc1nc(-c2ccc(F)c(F)c2)cs1)c1ccc(OCC2CCCO2)cc1 (stereo unspecified)	0.99	24	110	0.9	7	x	x	x
Cc1ccc2[nH]c(=O)c(COC(=O)c3cccs3)cc2c1	1.1	14	93	1.1	-7	x	x	x
CC(C)CN(C)C(=O)CC1C(=O)NCCN1C (stereo unspecified)	1	5	98	1.1	-6	x	x	x
Cc1cc(NCCN2CCOCC2)n2ncc(-c3ccccc3)c2n1	3	42	165*	0.9	12	219*	146*	152*
CCOC(=O)c1sc(-c2ccc(OC)cc2)cc1N	7.1*	159*	157*	0.7	33	206*	137*	109
COc1ccc(S(=O)(=O)NCc2ccc(F)cc2)cc1OC	1	1	90	1	-3	x	x	x
CC(=O)c1ccc(NCC2COc3ccccc3O2)c([N+](=O)[O-])c1 (stereo unspecified)	3.1	145*	159*	1	-2	229*	140*	220*
COc1cc(C(=O)NC2CCCc3ccccc32)ccc1OCC(=O)Nc1ccc(F)cc1 (stereo unspecified)	1.1	-18	102	1	-3	x	x	x
COc1cccc(-c2cn3nc4c(nc3n2)CCCC4)c1	3.6*	170*	160*	0.3	68*	191*	111	89
CCC(C)(C)NC(=S)Nc1ccc(-c2nc3ccc(C)cc3s2)cc1	2.5	173*	177*	0.7	32	200*	130	107
COc1ccc(-c2csc(-c3ccccc3)n2)c(OC)c1	12*	195*	153*	0.7	33	227*	144*	144*
Cc1ccc(-c2ccc(CCC(=O)O)n2C(C)C)cc1	0.84	6	151*	1	-3	106	113	101
Cc1cc(C(=O)O)ccc1-n1c(C)cc(/C=C(/C#N)C(=O)Nc2ccccc2)c1C	0.96	26	97	1	0	x	x	x
O=c1[nH]cnc2scc(-c3ccc(-c4ccccc4)cc3)c12	2.3	38	159*	0.4	60*	214*	113	90
COc1ccccc1NC(=O)c1ccc(NC(=O)COC(=O)C2(C)CC2(Cl)Cl)cc1 (stereo unspecified)	0.45	7	100	1	-1	x	x	x
N/C(=N\OC(=O)CCC1CCCCC1)c1ccc([N+](=O)[O-])cc1	1.3	-2	103	1	-1	x	x	x
NC(N)=Nc1nc(C2COc3ccccc3O2)cs1 (stereo unspecified)	5*	166*	164*	0.8	24	202*	132	105
CNC(=O)c1ccc(-c2nc(-c3ccccc3)cs2)cc1	2.4	71	169*	0.9	6	174*	132	92
